The record followed here is ChEMBL document CHEMBL1140069, “In vitro antifungal activity of polyfunctionalized 2-(hetero)arylquinolines prepared through imino Diels-Alder reactions” (2008).

Common to all, as to type: functional
One assay deals with Candida albicans. Nature of the assay: Antifungal activity against Candida albicans ATCC 10231 after 48 hrs by broth microdilution technique. The following applies: ATCC 10231, 48 h. In a few lines:
(§1)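 CLSI broth microdilution: M-27 A2 for yeasts and M-38 A for filamentous fungi. Medium is RPMI-1640 buffered to pH 7.0 with MOPS. Compound is diluted twofold from 250 to 0.98, final DMSO ≤2%. Inoculum is 1–5 × 10³ CFU/mL. Plates are incubated at 35 °C in a moist, dark chamber and read visually at 48 h. MIC100 is the lowest concentration giving total growth inhibition versus drug-free control.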

The test system of another assay is Trichophyton rubrum. In words: Antifungal activity against Trichophyton rubrum C110 after 48 hrs by broth microdilution technique. The following applies: read-out: MIC. In a few lines: as §1
For orientation: Broth dilution looks for growth in wells or tubes with falling amounts of substance.

The test system of assay [1] is Trichophyton mentagrophytes. In words: Antifungal activity against Trichophyton mentagrophytes ATCC 9972 after 48 hrs by broth microdilution technique. The following applies: ATCC 9972, 48 h. The essentials: as §1
The test system of the next assay is Aspergillus fumigatus. Nature of the assay: Antifungal activity against Aspergillus fumigatus ATTC 26934 after 48 hrs by broth microdilution technique. The essentials: as §1
The test system of the next assay is Cryptococcus neoformans. In words: Antifungal activity against Cryptococcus neoformans ATCC 32264 after 48 hrs by broth microdilution technique. The following applies: ATCC 32264, 48 h. The essentials:
as §1

The test system of a further assay is Aspergillus niger. In words: Antifungal activity against Aspergillus niger ATCC 9029 after 48 hrs by broth microdilution technique. The settings on record: ATCC 9029, 48 h. The essentials: as §1
A further assay deals with Saccharomyces cerevisiae. Nature of the assay: Antifungal activity against Saccharomyces cerevisiae ATCC 9763 after 48 hrs by broth microdilution technique. The following applies: ATCC 9763, 48 h. In a few lines: as §1
The subject of another assay is Aspergillus flavus. Nature of the assay: Antifungal activity against Aspergillus flavus ATCC 9170 after 48 hrs by broth microdilution technique. The following applies: ATCC 9170, 48 h. In a few lines:
as §1

The test system of the next assay is Nannizzia gypsea. Nature of the assay: Antifungal activity against Microsporum gypseum C115 after 48 hrs by broth microdilution technique. In a few lines: as §1

The structures appear in SMILES notation. Values after ≈ are worked out from the molar mass of the structure shown.

One may read the MIC as the lowest concentration found to suppress growth. For `Cc1ccc([N+](=O)[O-])c2c(C)cc(-c3ccncc3)nc12`, the MIC (with Candida albicans; in the assay on Trichophyton rubrum; in assay [1]; in the assay with Aspergillus fumigatus; with Cryptococcus neoformans; against Aspergillus niger) was more than 250 µg/mL in each case. Further, the MIC with Saccharomyces cerevisiae, in the assay with Aspergillus flavus and with Nannizzia gypsea was more than 250 µg/mL in each case.

With `Nc1cccc(-c2ccc3cc(Cl)ccc3n2)c1`, the MIC was more than 250 µg/mL against Candida albicans; 125 µg/mL (≈ 491 µM) in the assay with Trichophyton rubrum; 125 µg/mL (≈ 491 µM) in assay [1]; more than 250 µg/mL against Aspergillus fumigatus; more than 250 µg/mL against Cryptococcus neoformans; more than 250 µg/mL with Aspergillus niger. For the same compound, the MIC in the assay on Saccharomyces cerevisiae was more than 250 µg/mL; with Aspergillus flavus it was more than 250 µg/mL; in the assay with Nannizzia gypsea it was 125 µg/mL (≈ 491 µM).

`CCc1ccc2ccc(-c3ccc4c(c3)OCO4)nc2c1`: the MIC (against Candida albicans; in the assay with Trichophyton rubrum; in assay [1]; against Aspergillus fumigatus; in the assay on Cryptococcus neoformans; against Aspergillus niger) was more than 250 µg/mL each time. The MIC with Saccharomyces cerevisiae, against Aspergillus flavus and against Nannizzia gypsea was more than 250 µg/mL in each case.

Regarding `COc1ccc2nc(-c3ccc4c(c3)OCO4)ccc2c1`, the MIC (in the assay with Candida albicans; in the assay on Trichophyton rubrum; in assay [1]; against Aspergillus fumigatus; against Cryptococcus neoformans; with Aspergillus niger) was more than 250 µg/mL each time. In addition, the MIC against Saccharomyces cerevisiae, against Aspergillus flavus and with Nannizzia gypsea was more than 250 µg/mL in each case.

`Clc1ccc2nc(-c3ccco3)ccc2c1`: the MIC (against Candida albicans; in the assay on Trichophyton rubrum; in assay [1]; against Aspergillus fumigatus; against Cryptococcus neoformans; against Aspergillus niger) was more than 250 µg/mL throughout. The MIC in the assay with Saccharomyces cerevisiae, against Aspergillus flavus and in the assay on Nannizzia gypsea was more than 250 µg/mL throughout.

On to `Fc1ccc2nc(-c3ccccc3)ccc2c1`, for which the MIC against Candida albicans was more than 250 µg/mL; with Trichophyton rubrum, 250 µg/mL (≈ 1120 µM); in assay [1], 250 µg/mL (≈ 1120 µM); with Aspergillus fumigatus, more than 250 µg/mL; against Cryptococcus neoformans it was more than 250 µg/mL; in the assay on Aspergillus niger it was more than 250 µg/mL. For the same compound, the values for the MIC in the assay on Saccharomyces cerevisiae, in the assay with Aspergillus flavus and against Nannizzia gypsea were more than 250 µg/mL, more than 250 µg/mL and 250 µg/mL (≈ 1120 µM), respectively.

Consider `O=[N+]([O-])c1cccc(-c2ccc3cc(F)ccc3n2)c1`, for which the minimum inhibitory concentration (MIC) (with Candida albicans; with Trichophyton rubrum; in assay [1]; with Aspergillus fumigatus; in the assay on Cryptococcus neoformans; in the assay with Aspergillus niger) was more than 250 µg/mL in each case. Further, the MIC against Saccharomyces cerevisiae, against Aspergillus flavus and in the assay on Nannizzia gypsea was more than 250 µg/mL each time.

In the case of `Cc1cc(-c2ccncc2)nc2c(C(C)C)ccc([N+](=O)[O-])c12`, the MIC (in the assay with Candida albicans; in the assay on Trichophyton rubrum; in [1]; against Aspergillus fumigatus; in the assay with Cryptococcus neoformans; with Aspergillus niger) was more than 250 µg/mL each time. The MIC in the assay on Saccharomyces cerevisiae, against Aspergillus flavus and against Nannizzia gypsea was more than 250 µg/mL each time.

As for `O=[N+]([O-])c1cccc(-c2ccc3cc(Cl)ccc3n2)c1`, the MIC (with Candida albicans; in the assay with Trichophyton rubrum; in assay [1]; in the assay with Aspergillus fumigatus; with Cryptococcus neoformans; against Aspergillus niger) was more than 250 µg/mL each time. In addition, the MIC against Saccharomyces cerevisiae, against Aspergillus flavus and in the assay with Nannizzia gypsea was more than 250 µg/mL in each case.

On to `Cc1cc(-c2ccccc2)nc2ccccc12`, for which the MIC in the assay with Candida albicans was more than 250 µg/mL; in the assay with Trichophyton rubrum, 25 µg/mL (≈ 114 µM); in assay [1] it was 12.5 µg/mL (≈ 57 µM); with Aspergillus fumigatus it was more than 250 µg/mL; in the assay with Cryptococcus neoformans, 250 µg/mL (≈ 1140 µM); against Aspergillus niger it was more than 250 µg/mL. Also, the MIC in the assay with Saccharomyces cerevisiae was more than 250 µg/mL; with Aspergillus flavus it was more than 250 µg/mL; in the assay with Nannizzia gypsea, 12.5 µg/mL (≈ 57 µM).

With `CCc1ccc2nc(-c3ccccc3)ccc2c1`, the MIC is more than 250 µg/mL against Candida albicans; 250 µg/mL (≈ 1070 µM) in the assay with Trichophyton rubrum; 250 µg/mL (≈ 1070 µM) in assay [1]; more than 250 µg/mL against Aspergillus fumigatus; more than 250 µg/mL in the assay with Cryptococcus neoformans; more than 250 µg/mL against Aspergillus niger. In addition, the values for the MIC against Saccharomyces cerevisiae, against Aspergillus flavus and in the assay with Nannizzia gypsea were more than 250 µg/mL, more than 250 µg/mL and 250 µg/mL (≈ 1070 µM), respectively.

As to `CCc1cccc2c(C)cc(-c3ccncc3)nc12`, the MIC (in the assay with Candida albicans; with Trichophyton rubrum; in [1]; with Aspergillus fumigatus; in the assay with Cryptococcus neoformans; against Aspergillus niger) was more than 250 µg/mL in each case. Besides, the MIC against Saccharomyces cerevisiae, with Aspergillus flavus and against Nannizzia gypsea was more than 250 µg/mL throughout.

For the compound `Clc1ccc2nc(-c3cccs3)ccc2c1`, the MIC (against Candida albicans; with Trichophyton rubrum; in assay [1]; with Aspergillus fumigatus; in the assay with Cryptococcus neoformans; in the assay with Aspergillus niger) was more than 250 µg/mL each time. In addition, the MIC against Saccharomyces cerevisiae, in the assay with Aspergillus flavus and in the assay with Nannizzia gypsea was more than 250 µg/mL throughout.

Take `O=[N+]([O-])c1ccc2nc(-c3ccccc3)ccc2c1`: the MIC (with Candida albicans; in the assay on Trichophyton rubrum; in [1]; against Aspergillus fumigatus; against Cryptococcus neoformans; with Aspergillus niger) was more than 250 µg/mL throughout. Also, the MIC against Saccharomyces cerevisiae, in the assay with Aspergillus flavus and in the assay on Nannizzia gypsea was more than 250 µg/mL each time.

Consider `COc1ccc2nc(-c3cccs3)ccc2c1`, for which the MIC (in the assay with Candida albicans; with Trichophyton rubrum; in [1]; against Aspergillus fumigatus; with Cryptococcus neoformans; with Aspergillus niger) was more than 250 µg/mL in each case. The MIC against Saccharomyces cerevisiae, in the assay with Aspergillus flavus and in the assay on Nannizzia gypsea was more than 250 µg/mL each time.

As to `CCc1ccc2nc(-c3cccc([N+](=O)[O-])c3)ccc2c1`, the MIC (with Candida albicans; with Trichophyton rubrum; in assay [1]; against Aspergillus fumigatus; with Cryptococcus neoformans; with Aspergillus niger) was more than 250 µg/mL throughout. In addition, the MIC against Saccharomyces cerevisiae, against Aspergillus flavus and against Nannizzia gypsea was more than 250 µg/mL throughout.

For `Cc1cc(C)c2ccc(-c3ccccc3)nc2c1`, the MIC (in the assay with Candida albicans; in the assay with Trichophyton rubrum; in [1]; against Aspergillus fumigatus; against Cryptococcus neoformans; in the assay with Aspergillus niger) was more than 250 µg/mL throughout. Further, the MIC with Saccharomyces cerevisiae, against Aspergillus flavus and in the assay with Nannizzia gypsea was more than 250 µg/mL throughout.

For `Cc1ccc2nc(-c3ccc4c(c3)OCO4)ccc2c1`, the MIC (against Candida albicans; in the assay with Trichophyton rubrum; in [1]; in the assay on Aspergillus fumigatus; in the assay on Cryptococcus neoformans; against Aspergillus niger) was more than 250 µg/mL in each case. Moreover, the MIC in the assay on Saccharomyces cerevisiae, in the assay with Aspergillus flavus and with Nannizzia gypsea was more than 250 µg/mL each time.

Turning to `c1ccc2nc(-c3ccc4c(c3)OCO4)ccc2c1`, the MIC (with Candida albicans; in the assay on Trichophyton rubrum; in assay [1]; in the assay with Aspergillus fumigatus; in the assay on Cryptococcus neoformans; in the assay on Aspergillus niger) was more than 250 µg/mL throughout. Also, the MIC in the assay on Saccharomyces cerevisiae, in the assay with Aspergillus flavus and in the assay with Nannizzia gypsea was more than 250 µg/mL throughout.

As to `Clc1ccc2nc(-c3ccccc3)ccc2c1`, the MIC (against Candida albicans; with Trichophyton rubrum; in assay [1]; against Aspergillus fumigatus; with Cryptococcus neoformans; against Aspergillus niger) was more than 250 µg/mL each time. Further, the MIC with Saccharomyces cerevisiae, in the assay with Aspergillus flavus and in the assay with Nannizzia gypsea was more than 250 µg/mL in each case.

For `Oc1ccc2nc(-c3ccccc3)ccc2c1`, the MIC against Candida albicans is more than 250 µg/mL; with Trichophyton rubrum, 125 µg/mL (≈ 565 µM); in assay [1], 250 µg/mL (≈ 1130 µM); against Aspergillus fumigatus, more than 250 µg/mL; in the assay with Cryptococcus neoformans it was more than 250 µg/mL; with Aspergillus niger it was more than 250 µg/mL. The figures for the MIC in the assay on Saccharomyces cerevisiae, in the assay with Aspergillus flavus and in the assay with Nannizzia gypsea were more than 250 µg/mL, more than 250 µg/mL and 125 µg/mL (≈ 565 µM), respectively.

Turning to `COc1ccc2nc(-c3ccco3)ccc2c1`, the MIC against Candida albicans was more than 250 µg/mL; with Trichophyton rubrum, 125 µg/mL (≈ 555 µM); in assay [1], 125 µg/mL (≈ 555 µM); with Aspergillus fumigatus, more than 250 µg/mL; against Cryptococcus neoformans, more than 250 µg/mL; with Aspergillus niger, more than 250 µg/mL. In addition, the figures for the MIC against Saccharomyces cerevisiae, in the assay on Aspergillus flavus and in the assay on Nannizzia gypsea were more than 250 µg/mL, more than 250 µg/mL and 125 µg/mL (≈ 555 µM), respectively.

On to `COc1cc(OC)c2nc(-c3ccc4c(c3)OCO4)ccc2c1`, for which the MIC (against Candida albicans; with Trichophyton rubrum; in assay [1]; with Aspergillus fumigatus; in the assay with Cryptococcus neoformans; in the assay with Aspergillus niger) was more than 250 µg/mL throughout. In addition, the MIC against Saccharomyces cerevisiae, in the assay on Aspergillus flavus and against Nannizzia gypsea was more than 250 µg/mL each time.

Consider `c1ccc(-c2ccc3cc4c(cc3n2)OCO4)cc1`, for which the MIC is more than 250 µg/mL in the assay on Candida albicans; 250 µg/mL (≈ 1000 µM) with Trichophyton rubrum; 250 µg/mL (≈ 1000 µM) in [1]; more than 250 µg/mL with Aspergillus fumigatus; 125 µg/mL (≈ 501 µM) with Cryptococcus neoformans; more than 250 µg/mL against Aspergillus niger. In addition, the MIC in the assay on Saccharomyces cerevisiae is more than 250 µg/mL; in the assay on Aspergillus flavus, more than 250 µg/mL; in the assay on Nannizzia gypsea, 250 µg/mL (≈ 1000 µM).
